Laboratory results published in ChEMBL document CHEMBL3992532, “Structure-Based Design of Macrocyclic Factor XIa Inhibitors: Discovery of the Macrocyclic Amide Linker” (J Med Chem, 2017).
Values belong to the molecule of their own block, whether it stands above or below them.

Legend:
Coagulation factor XI = Coagulation factor XI (Homo sapiens, UniProt P03951); experiment: Inhibition of human coagulation factor 11a using pyroGlu-Pro-Arg-pNA as substrate after 10 to 120 mins at 37 degC by spectrophotometric method
Sequence of Coagulation factor XI (P03951 19-387 limits assumed): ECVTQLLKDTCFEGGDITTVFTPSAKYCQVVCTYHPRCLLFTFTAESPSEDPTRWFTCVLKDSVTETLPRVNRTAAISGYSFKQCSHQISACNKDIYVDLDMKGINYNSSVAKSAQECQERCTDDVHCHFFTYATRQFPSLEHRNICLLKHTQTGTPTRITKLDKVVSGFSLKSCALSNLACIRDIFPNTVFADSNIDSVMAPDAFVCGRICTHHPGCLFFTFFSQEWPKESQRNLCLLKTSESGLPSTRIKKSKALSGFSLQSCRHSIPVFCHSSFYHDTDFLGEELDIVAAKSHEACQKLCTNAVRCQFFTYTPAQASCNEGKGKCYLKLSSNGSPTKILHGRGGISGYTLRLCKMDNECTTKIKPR
Sequence of Coagulation factor XI (P03951 388-625 limits assumed): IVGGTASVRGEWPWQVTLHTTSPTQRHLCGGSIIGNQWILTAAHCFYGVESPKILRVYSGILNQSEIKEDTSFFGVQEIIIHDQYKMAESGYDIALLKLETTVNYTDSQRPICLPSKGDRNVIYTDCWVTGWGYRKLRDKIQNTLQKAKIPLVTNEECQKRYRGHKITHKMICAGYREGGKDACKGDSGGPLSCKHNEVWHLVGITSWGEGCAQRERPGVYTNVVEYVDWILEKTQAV
How it was run: (§1)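 Purified human proteases, 37 °C; reaction started by adding enzyme to substrate (up to 4× Km) ± inhibitor; compound from DMSO, 1% DMSO final except where noted. […] Buffers: FXIa, chymotrypsin, tPA, plasmin, urokinase in 50 mM HEPES pH 7.4, 145 mM NaCl, 5 mM KCl, 0.1% PEG 8000; FXa, thrombin, trypsin, plasma kallikrein, aPC in 100 mM Na phosphate pH 7.4, 200 mM NaCl, 0.5% PEG 8000; FIXa in 50 mM Tris pH 7.4, 100 mM NaCl, 5 mM CaCl2, 0.5% PEG 8000, 2% DMSO.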

Coagulation factor IX = Coagulation factor IX (Homo sapiens, UniProt P00740); experiment: Inhibition of human coagulation factor 9a using methylsulfonyl-D-cyclohexylglycyl-Gly-Arg-AMC as substrate after 10 to 120 mins at 37 degC by spectrophotometric method; how it was run: as §1
Sequence of Coagulation factor IX (P00740 47-191 limits assumed): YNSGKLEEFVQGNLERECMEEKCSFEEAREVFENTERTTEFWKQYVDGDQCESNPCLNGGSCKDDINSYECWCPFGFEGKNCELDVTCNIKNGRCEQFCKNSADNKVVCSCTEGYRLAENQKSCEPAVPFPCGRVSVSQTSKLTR
Sequence of Coagulation factor IX (P00740 227-461 limits assumed): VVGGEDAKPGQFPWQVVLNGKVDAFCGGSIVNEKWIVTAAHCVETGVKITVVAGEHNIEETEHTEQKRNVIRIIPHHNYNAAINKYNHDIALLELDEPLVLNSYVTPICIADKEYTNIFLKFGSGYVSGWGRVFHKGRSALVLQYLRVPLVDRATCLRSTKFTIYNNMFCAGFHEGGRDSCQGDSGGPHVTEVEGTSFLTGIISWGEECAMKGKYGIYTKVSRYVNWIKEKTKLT

[1] = Inhibition of human trypsin using N-benzoyl-Ile-Glu-(OH,OMe)-Gly-Arg-pNA as substrate after 10 to 120 mins at 37 degC by spectrophotometric method; how it was run: as §1
Coagulation factor X = Coagulation factor X (Homo sapiens, UniProt P00742); experiment: Inhibition of human coagulation factor 10a using N-benzoyl-Ile-Glu-(OH,OMe)-Gly-Arg-pNA as substrate after 10 to 120 mins at 37 degC by spectrophotometric method; how it was run: as §1
Sequence of Coagulation factor X (P00742 41-179 limits assumed): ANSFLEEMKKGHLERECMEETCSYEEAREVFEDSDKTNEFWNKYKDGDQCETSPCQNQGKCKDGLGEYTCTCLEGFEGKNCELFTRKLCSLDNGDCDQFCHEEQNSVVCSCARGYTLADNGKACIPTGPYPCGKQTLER
Sequence of Coagulation factor X (P00742 235-488 limits assumed): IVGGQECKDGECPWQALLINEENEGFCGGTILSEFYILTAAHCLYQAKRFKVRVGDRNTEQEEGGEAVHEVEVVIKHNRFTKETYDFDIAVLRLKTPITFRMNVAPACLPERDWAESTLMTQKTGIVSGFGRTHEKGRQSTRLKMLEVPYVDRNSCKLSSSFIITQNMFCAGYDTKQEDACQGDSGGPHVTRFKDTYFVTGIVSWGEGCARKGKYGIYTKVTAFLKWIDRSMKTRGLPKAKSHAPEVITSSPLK

[2] = target: Urokinase-type plasminogen activator (Homo sapiens, UniProt P00749); experiment: Inhibition of human urokinase using pyro-Glu-Gly-Arg-pNA as substrate after 10 to 120 mins at 37 degC by spectrophotometric method; how it was run: as §1
[3] = target: Tissue-type plasminogen activator (Homo sapiens, UniProt P00750); experiment: Inhibition of human tissue plasminogen activator using methylsulfonyl-D-cyclohexylalanyl-GlyArg-pNA as substrate after 10 to 120 mins at 37 degC by spectrophotometric method; how it was run: as §1
Sequence of Tissue-type plasminogen activator (P00750 whole entry): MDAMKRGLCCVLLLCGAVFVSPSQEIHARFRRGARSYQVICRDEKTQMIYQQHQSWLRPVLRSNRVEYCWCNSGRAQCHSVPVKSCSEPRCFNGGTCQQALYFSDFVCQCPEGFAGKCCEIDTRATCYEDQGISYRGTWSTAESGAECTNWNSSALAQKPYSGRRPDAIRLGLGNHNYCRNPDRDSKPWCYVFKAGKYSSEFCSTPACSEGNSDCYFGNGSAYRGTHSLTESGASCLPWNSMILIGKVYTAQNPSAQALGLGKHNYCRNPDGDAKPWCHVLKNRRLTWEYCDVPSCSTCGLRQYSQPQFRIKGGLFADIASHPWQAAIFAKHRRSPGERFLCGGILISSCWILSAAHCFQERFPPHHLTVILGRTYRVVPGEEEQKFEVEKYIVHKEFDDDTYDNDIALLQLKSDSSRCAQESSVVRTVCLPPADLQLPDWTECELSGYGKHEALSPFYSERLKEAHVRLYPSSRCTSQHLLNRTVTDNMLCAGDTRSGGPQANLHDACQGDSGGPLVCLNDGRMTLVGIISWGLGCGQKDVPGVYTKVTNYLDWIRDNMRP

[4] = Inhibition of human chymotrypsin using MeO-SucArg-Pro-Tyr-pNA as substrate after 10 to 120 mins at 37 degC by spectrophotometric method; how it was run: as §1
Prothrombin = Prothrombin (Homo sapiens, UniProt P00734); experiment: Inhibition of human thrombin using pyroGlu-Pro-Arg-pNA as substrate after 10 to 120 mins at 37 degC by spectrophotometric method; how it was run: as §1
Coagulation factor VII = target: T1, Coagulation factor VII (Homo sapiens, UniProt P08709); experiment: Inhibition of human coagulation factor 7a using H-(D)-Ile-Pro-Arg-pNA as substrate after 10 to 120 mins at 25 degC by spectrophotometric method
T1 sequence (P08709 whole entry): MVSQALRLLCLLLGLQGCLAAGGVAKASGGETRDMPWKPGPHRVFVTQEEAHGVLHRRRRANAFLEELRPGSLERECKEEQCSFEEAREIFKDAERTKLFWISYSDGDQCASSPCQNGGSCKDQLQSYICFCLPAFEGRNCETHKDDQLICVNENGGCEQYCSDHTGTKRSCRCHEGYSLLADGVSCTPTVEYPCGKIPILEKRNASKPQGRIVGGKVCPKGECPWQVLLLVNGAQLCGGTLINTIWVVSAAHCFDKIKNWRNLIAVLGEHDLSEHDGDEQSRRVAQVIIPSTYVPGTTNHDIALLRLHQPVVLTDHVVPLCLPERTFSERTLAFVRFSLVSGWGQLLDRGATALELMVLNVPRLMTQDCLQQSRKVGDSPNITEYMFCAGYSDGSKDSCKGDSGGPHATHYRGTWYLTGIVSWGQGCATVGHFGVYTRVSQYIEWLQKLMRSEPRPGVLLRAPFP

Plasminogen = Plasminogen (Homo sapiens, UniProt P00747); experiment: Inhibition of human plasmin using H-(D)-Val-Leu-LyspNA as substrate after 10 to 120 mins at 37 degC by spectrophotometric method; how it was run: as §1
Sequence of Plasminogen (P00747 97-580 limits assumed): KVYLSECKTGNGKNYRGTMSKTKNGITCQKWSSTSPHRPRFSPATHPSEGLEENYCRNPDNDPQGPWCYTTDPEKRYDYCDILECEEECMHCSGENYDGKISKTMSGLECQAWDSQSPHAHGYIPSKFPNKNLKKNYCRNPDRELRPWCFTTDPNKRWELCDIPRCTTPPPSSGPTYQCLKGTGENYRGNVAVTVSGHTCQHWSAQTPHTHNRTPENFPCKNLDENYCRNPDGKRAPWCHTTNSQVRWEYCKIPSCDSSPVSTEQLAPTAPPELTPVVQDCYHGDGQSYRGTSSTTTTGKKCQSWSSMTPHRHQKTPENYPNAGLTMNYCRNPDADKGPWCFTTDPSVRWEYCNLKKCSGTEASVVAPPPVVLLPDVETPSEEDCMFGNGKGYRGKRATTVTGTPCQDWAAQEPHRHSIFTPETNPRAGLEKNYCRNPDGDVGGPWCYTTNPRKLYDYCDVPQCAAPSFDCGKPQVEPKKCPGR
Sequence of Plasminogen (P00747 581-810 limits assumed): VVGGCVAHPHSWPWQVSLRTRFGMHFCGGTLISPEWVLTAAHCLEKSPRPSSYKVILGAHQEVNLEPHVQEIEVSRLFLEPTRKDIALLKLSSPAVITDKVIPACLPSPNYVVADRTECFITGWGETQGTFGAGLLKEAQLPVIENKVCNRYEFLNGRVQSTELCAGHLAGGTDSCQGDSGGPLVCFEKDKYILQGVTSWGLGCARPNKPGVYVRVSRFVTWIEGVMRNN

[5] = target: Vitamin K-dependent protein C (Homo sapiens, UniProt P04070); experiment: Inhibition of human activated protein C using pyroGlu-Pro-Arg-pNA as substrate after 10 to 120 mins at 37 degC by spectrophotometric method; how it was run: as §1
Sequence of Vitamin K-dependent protein C (P04070 43-197 limits assumed): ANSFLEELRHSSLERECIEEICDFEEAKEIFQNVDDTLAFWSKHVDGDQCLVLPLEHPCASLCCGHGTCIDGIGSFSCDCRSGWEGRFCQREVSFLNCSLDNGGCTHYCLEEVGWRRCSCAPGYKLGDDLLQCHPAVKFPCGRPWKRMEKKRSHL
Sequence of Vitamin K-dependent protein C (P04070 212-461 limits assumed): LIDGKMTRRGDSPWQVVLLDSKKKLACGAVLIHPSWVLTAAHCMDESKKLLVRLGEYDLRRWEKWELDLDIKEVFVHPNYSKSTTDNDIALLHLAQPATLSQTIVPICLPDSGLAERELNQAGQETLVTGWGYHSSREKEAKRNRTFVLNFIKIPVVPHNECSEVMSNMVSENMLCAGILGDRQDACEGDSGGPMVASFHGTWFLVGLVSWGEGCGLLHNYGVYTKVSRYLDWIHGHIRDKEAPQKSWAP

Plasma kallikrein = Plasma kallikrein (Homo sapiens, UniProt P03952); experiment: Inhibition of human plasma kallikrein using H-(D)-Pro-Phe-Arg-pNA as substrate after 10 to 120 mins at 37 degC by spectrophotometric method; how it was run: as §1
Sequence of Plasma kallikrein (P03952 20-390 limits assumed): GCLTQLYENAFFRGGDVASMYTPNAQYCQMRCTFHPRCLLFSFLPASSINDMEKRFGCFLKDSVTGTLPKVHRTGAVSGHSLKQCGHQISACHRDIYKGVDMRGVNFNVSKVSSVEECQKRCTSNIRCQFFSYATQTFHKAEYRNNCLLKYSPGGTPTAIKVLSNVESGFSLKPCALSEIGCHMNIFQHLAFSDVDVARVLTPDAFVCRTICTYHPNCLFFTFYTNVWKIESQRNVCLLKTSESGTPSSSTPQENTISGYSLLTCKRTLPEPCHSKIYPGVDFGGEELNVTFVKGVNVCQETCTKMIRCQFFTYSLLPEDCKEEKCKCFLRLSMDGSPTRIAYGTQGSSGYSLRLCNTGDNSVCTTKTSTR
Sequence of Plasma kallikrein (P03952 391-638 limits assumed): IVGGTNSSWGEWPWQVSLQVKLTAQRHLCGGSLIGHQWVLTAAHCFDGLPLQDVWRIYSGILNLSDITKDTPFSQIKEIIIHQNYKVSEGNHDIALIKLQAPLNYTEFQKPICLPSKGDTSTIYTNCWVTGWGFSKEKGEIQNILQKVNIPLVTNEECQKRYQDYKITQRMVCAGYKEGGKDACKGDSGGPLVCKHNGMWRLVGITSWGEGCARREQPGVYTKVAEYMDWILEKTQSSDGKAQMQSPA

Coagulation factor XII = target: T2, Coagulation factor XII (Homo sapiens, UniProt P00748); experiment: Inhibition of human coagulation factor 12a using H-(D)-CHT-Gly-Arg-pNA as substrate after 10 to 120 mins at 25 degC by spectrophotometric method
T2 sequence (P00748 whole entry): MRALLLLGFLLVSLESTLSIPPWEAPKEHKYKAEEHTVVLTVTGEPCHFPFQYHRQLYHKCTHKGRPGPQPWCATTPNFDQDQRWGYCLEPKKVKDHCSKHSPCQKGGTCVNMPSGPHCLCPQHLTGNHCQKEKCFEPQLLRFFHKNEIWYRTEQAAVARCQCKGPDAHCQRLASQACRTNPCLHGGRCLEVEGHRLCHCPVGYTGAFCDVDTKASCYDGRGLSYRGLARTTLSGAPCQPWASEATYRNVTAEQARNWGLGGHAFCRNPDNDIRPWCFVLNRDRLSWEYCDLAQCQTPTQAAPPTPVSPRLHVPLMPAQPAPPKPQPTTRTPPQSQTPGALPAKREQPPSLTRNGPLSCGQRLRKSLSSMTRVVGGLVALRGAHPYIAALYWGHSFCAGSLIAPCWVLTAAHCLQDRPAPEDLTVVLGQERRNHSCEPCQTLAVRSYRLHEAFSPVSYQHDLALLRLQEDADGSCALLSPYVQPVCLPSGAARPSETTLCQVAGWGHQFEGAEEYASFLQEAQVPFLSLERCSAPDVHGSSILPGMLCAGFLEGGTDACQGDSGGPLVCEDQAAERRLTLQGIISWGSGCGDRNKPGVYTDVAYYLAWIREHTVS

Plasma = experiment: Anticoagulant activity in human plasma assessed as concentration required to produce 50% increase in activated partial thromboplastin time; type: functional
How it was run: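 Citrated (one-tenth volume 0.11 M) plasma from healthy volunteers, spun 2,000 g 10 min, kept on ice; 10 mM DMSO stock diluted in plasma, up to 7 concentrations; aPTT on automated coagulometer, duplicates as mean ratio to baseline; EC1.5x (50% prolongation) by linear interpolation, as total plasma concentration.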

[6] = Volume of distribution at steady state in Beagle dog at 0.2 mg/kg, iv administered as 10 mins infusion or 0.23 mg/kg, po via gavage administered as cassette dose by LC-MS/MS method; type: ADME, organism-based, Canis lupus familiaris; conditions: in vivo, read-out: Vdss
How it was run: (§2)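 Dog PK vehicles as footnoted: iv in 70% PEG 400/20% water/10% ethanol; po either 70% PEG 400/20% TPGS/10% ethanol or the same PEG 400/water/ethanol vehicle used for iv.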

[7] = Half life in Beagle dog at 0.2 mg/kg, iv administered as 10 mins infusion or 0.23 mg/kg, po via gavage administered as cassette dose by LC-MS/MS method; type: ADME, organism-based, Canis lupus familiaris; conditions: in vivo; how it was run: as §2
[8] = Half life in dog liver microsomes; type: ADME, Canis lupus familiaris, microsome
[9] = Half life in human liver microsomes; type: ADME, microsome
Canis familiaris [10] = experiment: AUC in Beagle dog at 0.23 mg/kg, po administered via gavage as cassette dose by LC-MS/MS method; type: ADME, organism-based, Canis lupus familiaris; conditions: in vivo; how it was run: as §2
Canis familiaris [11] = experiment: Oral bioavailability in Beagle dog at 0.23 mg/kg administered via gavage as cassette dose by LC-MS/MS method; type: ADME, organism-based, Canis lupus familiaris; conditions: in vivo; how it was run: as §2
[12] = Protein binding in dog plasma; type: ADME, cell-free, Canis lupus familiaris; conditions: read-out: PPB (converted)
[13] = Volume of distribution at steady state in Beagle dog at 0.21 mg/kg, iv administered as 10 mins infusion or 0.42 mg/kg, po via gavage administered as cassette dose by LC-MS/MS method; type: ADME, organism-based, Canis lupus familiaris; conditions: in vivo, read-out: Vdss; how it was run: as §2
[14] = Half life in Beagle dog at 0.21 mg/kg, iv administered as 10 mins infusion or 0.42 mg/kg, po via gavage administered as cassette dose by LC-MS/MS method; type: ADME, organism-based, Canis lupus familiaris; conditions: in vivo; how it was run: as §2
Canis familiaris [15] = experiment: AUC in Beagle dog at 0.42 mg/kg, po administered via gavage as cassette dose by LC-MS/MS method; type: ADME, organism-based, Canis lupus familiaris; conditions: in vivo; how it was run: as §2
Canis familiaris [16] = experiment: Oral bioavailability in Beagle dog at 0.42 mg/kg administered via gavage as cassette dose by LC-MS/MS method; type: ADME, organism-based, Canis lupus familiaris; conditions: in vivo; how it was run: as §2

- Ki (Coagulation factor XI): 5.8 nM
- Ki (Coagulation factor IX): > 27.1 µM
- Ki [1]: > 10 µM
- Ki (Coagulation factor X): > 13.3 µM
- Ki [2]: > 15.1 µM
- Ki [3]: > 6.15 µM
- Ki [4]: > 4.53 µM
- Ki (Prothrombin): > 11.5 µM
- Ki (Coagulation factor VII): > 13.4 µM
- Ki (Plasminogen): > 15.2 µM
- Ki [5]: > 21.5 µM
- Ki (Plasma kallikrein): 0.519 µM
- Ki (Coagulation factor XII): > 3.05 µM
Structure (SMILES): COC(=O)Nc1ccc(-c2nc([C@H](Cc3ccccc3)NC(=O)/C=C/c3cc(Cl)ccc3-n3cnnn3)[nH]c2Cl)cc1
- EC1.5 (Plasma): 5.3 µM

- Ki (Coagulation factor XI): 1 nM
- Vd [6]: 0.8 L/kg
- half-life [7]: 1 h
- Ki (Coagulation factor IX): > 27.1 µM
- Ki [1]: 8.39 µM
- Ki (Coagulation factor X): > 13.3 µM
- Ki [2]: > 15.1 µM
- Ki [3]: > 6.15 µM
- Ki [4]: 3.94 µM
- Ki (Prothrombin): > 11.5 µM
- half-life [8]: > 2 h
- Ki (Coagulation factor VII): 3.19 µM
- half-life [9]: 1.5 h
- AUC (Canis familiaris [10]): 0.021 µM·h
- Ki (Plasminogen): > 15.2 µM
- Ki [5]: > 21.5 µM
- F (Canis familiaris [11]): 6%
- Ki (Plasma kallikrein): 0.07 µM
- fraction unbound [12]: 0.098
- Ki (Coagulation factor XII): > 3.05 µM
Structure (SMILES): COC(=O)Nc1ccc2c(c1)NC(=O)CCCC[C@H](NC(=O)/C=C/c1cc(Cl)ccc1-n1cnnn1)c1nc-2c[nH]1
- EC1.5 (Plasma): 0.3 µM

- Ki (Coagulation factor XI): 87 nM
- half-life [8]: > 2 h
- Vd [13]: 0.7 L/kg
- half-life [14]: 3.2 h
- AUC (Canis familiaris [15]): 0.458 µM·h
- F (Canis familiaris [16]): 12%
Structure (SMILES): COC(=O)Nc1ccc2c(c1)CCCCCC[C@H](NC(=O)/C=C/c1cc(Cl)ccc1-n1cnnn1)c1nc-2c[nH]1
- EC1.5 (Plasma): >40 µM

- Ki (Coagulation factor XI): 514 nM
- half-life [9]: 0.283 h
Structure (SMILES): COC(=O)Nc1ccc2c(c1)NCCC/C=C/C[C@H](NC(=O)/C=C/c1cc(Cl)ccc1-n1cnnn1)c1nc-2c[nH]1

- Ki (Coagulation factor XI): 0.03 nM
- half-life [9]: 0.967 h
Structure (SMILES): COC(=O)Nc1ccc2c(c1)NC(=O)CC/C=C/C[C@H](NC(=O)/C=C/c1cc(Cl)ccc1-n1cnnn1)c1nc-2c(Cl)[nH]1
- EC1.5 (Plasma): 0.28 µM

- Ki (Coagulation factor XI): 0.47 nM
- half-life [9]: 1.43 h
Structure (SMILES): COC(=O)Nc1ccc2c(c1)NC(=O)CCCCC[C@H](NC(=O)/C=C/c1cc(Cl)ccc1-n1cnnn1)c1nc-2c(Cl)[nH]1
- EC1.5 (Plasma): 0.92 µM

- Ki (Coagulation factor XI): 42 nM
Structure (SMILES): COC(=O)Nc1ccc2c(c1)CCCCCC[C@H](NC(=O)/C=C/c1cc(Cl)ccc1-n1cnnn1)c1nc-2c(Cl)[nH]1
- EC1.5 (Plasma): 27 µM

- Ki (Coagulation factor XI): 68 nM
Structure (SMILES): COC(=O)Nc1ccc2c(c1)CCCCCCC[C@H](NC(=O)/C=C/c1cc(Cl)ccc1-n1cnnn1)c1nc-2c(Cl)[nH]1
- EC1.5 (Plasma): 34 µM

- Ki (Coagulation factor XI): 27 nM
- half-life [9]: 0.2 h
Structure (SMILES): C=CC[C@H](NC(=O)/C=C/c1cc(Cl)ccc1-n1cnnn1)c1nc(-c2ccc(NC(=O)OC)cc2NC(=O)CC)c[nH]1
- EC1.5 (Plasma): 21 µM
